High-throughput results: PubChem, several laboratories
An excerpt weighted towards active compounds, which were near 3% of everything screened.
H9c2 protect – cardioprotection against H2O2-induced cell death, primary screen, uHTS, H9c2 cells, ATPLite luminescence; H9c2 cardiomyocytes, H2O2 injury protection, 2 h; protection from H2O2 cell death, % at 20 µM; 360,000 tested, 0.63% active; AID 588492, 2011;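 active = compounds giving at least 50% protection of heart cells from peroxide-induced death in the single-dose screen, raw or plate-pattern-corrected value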
Exocytosis inh – LAMP-1 surface exposure blockers, TALL-104 cells – cell-based, flow cytometry, MLPCN library, primary screen; TALL-104 LAMP-1 surface exposure; cells stimulated with thapsigargin and PMA; inhibition, % at 10 µM; 360,000 tested, 0.66% active; AID 651702, 2012;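 active = inhibition above about 55%, limit read from the data; inconclusive = no clear call, values can overlap the other calls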
SENP1 inh – human SENP1 catalytic domain inhibitors, primary screen, biochemical, FRET, uHTS | Sentrin-specific protease 1 (Homo sapiens), Q9P0U3 | recombinant SENP1 catalytic domain, CyPet-SUMO1-YPet FRET cleavage | inhibition, % at 10 µM | 360,000 tested, 0.21% active | AID 624204, 2012;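 active = inhibition at least 30% at 10 µM, raw YFP signal under a set limit, fluorescence ratio 0.5 to 1.5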
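Assay system: hSENP1 catalytic domain, recombinant. Amount: SENP1 enzyme, 20 pM final. Schedule: 50 min reaction, RT, dark. Technique: FRET, CFP and YFP emission. Control set: no-enzyme wells low, DMSO-plus-enzyme wells high control.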
HNF4A DNA FP – change in binding of human HNF4A to DNA, primary screen, biochemical, fluorescence polarization, FITC-DNA. activity change, % at 10 µM. 1 h. 360,000 tested, 0.3% active. AID 1224865, 2016; in the data active = activity change above about 30%, passing the limit was not always enough
Myeloid diff MLP – induction of myeloid progenitor differentiation, primary screen, cell-based, flow cytometry, MLPCN library. ER-HoxA9 myeloid progenitors, lysozyme-GFP differentiation. calls only at 10 µM. 360,000 tested, 1% active. AID 624256, 2012;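 active = normalized GFP-positive differentiation at or above the plate's own cutoff, the solvent-only control mean plus 3 SD; inconclusive = no clear call, values can overlap the other calls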;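 note: cells exposed to compound for four days before flow analysis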
DSG3 Ab inh – inhibitors of pemphigus antibody binding to DSG3, primary screen, biochemical, bead-based, flow cytometry, scFv-GFP | Desmoglein-3 (Homo sapiens), P32926 | DSG3-coupled beads, scFv-anti-DSG3-GFP binding; active compounds read low | binding (percent of control), % at 10 µM | 310,000 tested, 0.48% active;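 active = binding more than 3 SD below its plate's average and above zero; inconclusive = below that plate limit but binding exactly zero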;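 note: hits lower antibody fragment binding to DSG3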
Target sequence (P32926 whole entry, looked up, the tested form may be a part): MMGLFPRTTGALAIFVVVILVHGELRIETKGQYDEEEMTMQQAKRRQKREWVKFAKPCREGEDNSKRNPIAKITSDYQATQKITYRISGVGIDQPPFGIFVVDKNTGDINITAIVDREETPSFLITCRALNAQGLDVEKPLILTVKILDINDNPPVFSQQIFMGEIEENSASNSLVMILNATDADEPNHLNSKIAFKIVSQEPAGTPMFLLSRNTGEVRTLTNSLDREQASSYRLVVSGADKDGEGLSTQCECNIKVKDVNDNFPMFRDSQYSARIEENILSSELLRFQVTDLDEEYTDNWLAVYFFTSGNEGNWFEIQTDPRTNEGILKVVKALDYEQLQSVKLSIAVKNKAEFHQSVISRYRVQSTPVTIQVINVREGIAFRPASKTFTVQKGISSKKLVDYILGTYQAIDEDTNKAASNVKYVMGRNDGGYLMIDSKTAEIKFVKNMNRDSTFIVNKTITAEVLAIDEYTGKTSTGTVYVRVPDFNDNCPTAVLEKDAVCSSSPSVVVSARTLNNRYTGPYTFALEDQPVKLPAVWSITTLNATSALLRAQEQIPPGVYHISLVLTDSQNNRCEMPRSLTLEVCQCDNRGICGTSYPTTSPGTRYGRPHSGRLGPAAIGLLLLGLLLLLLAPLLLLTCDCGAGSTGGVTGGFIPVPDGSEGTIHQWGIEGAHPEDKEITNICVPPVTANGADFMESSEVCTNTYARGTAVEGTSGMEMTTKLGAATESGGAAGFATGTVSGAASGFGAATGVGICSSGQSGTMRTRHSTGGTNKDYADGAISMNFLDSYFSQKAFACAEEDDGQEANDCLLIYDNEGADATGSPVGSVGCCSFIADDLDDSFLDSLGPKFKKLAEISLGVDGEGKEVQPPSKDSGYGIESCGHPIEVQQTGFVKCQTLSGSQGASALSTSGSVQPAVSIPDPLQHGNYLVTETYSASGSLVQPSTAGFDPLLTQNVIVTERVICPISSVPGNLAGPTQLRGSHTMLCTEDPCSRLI
Each line names hits and unclear results; the compound was inactive in the other large screens.

CCOC(=O)CSc1nnc(CSc2nc3sc4c(c3c(=O)[nH]2)CCC4)n1C	H9c2 protect 66
Cc1ccc2c(c1)S(=O)(=O)c1ccc3ccccc3c1N2	none
COc1ccc(N2CCN(C(=O)Cc3cccs3)CC2)cc1	none
COC(=O)c1ccc(/C=C2\SC(=S)N(CCCC(=O)NCCCN3CCOCC3)C2=O)cc1	Exocytosis inh 78.0
Cc1nc2nc(C(F)(F)F)[nH]c2nc1C	none
CCOC(=O)C1CCN(C(=O)C(=O)Nc2ccc3nc4n(c(=O)c3c2)CCCCC4)CC1	none
CCOC(=O)C1(Cc2ccc(Cl)cc2)CCN(C(=O)C2CCCO2)CC1 (centres undefined)	none
CN(C)CCCN(C(=O)c1cc(-c2cccs2)nc2ccccc12)c1nc2c(F)cccc2s1	none
COc1ccccc1-n1c(CCC(=O)O)ccc1-c1ccccc1	none
CCCCSc1nnc(-c2ccc(NC(=O)CCc3ccccc3)cc2)n1C	DSG3 Ab inh -28
Cc1ccc(-c2nnc(SCC(=O)NC3CCCC3)n2N)cc1	none
N#Cc1ccccc1S(=O)(=O)N1CCN(C(=O)c2cc(=O)[nH]c3ccccc23)CC1	DSG3 Ab inh inconclusive
COc1ccc(-c2cc(C(=O)NCCc3ccccc3)no2)cc1OC	DSG3 Ab inh 75
Cc1ccc([C@H]2C[C@@H](n3cc(C4CC4)nn3)[C@H](O)CN2CC2CCCCC2)cc1	none
CCN(CC)C(=O)CSc1nc2ccccc2c(=O)[nH]1	H9c2 protect 65
CON(C)S(=O)(=O)c1cccc(C(=O)Nc2cccc(S(=O)(=O)NC3=NCCCCC3)c2)c1	none
Cc1c(/C=N/NC(=O)c2cc(Br)ccc2O)c(=O)n(C)c(=O)n1C	none
O=c1[nH]c(N2CCN(c3ccccc3)CC2)nc2c1CCCC2	H9c2 protect 55.2
COc1cc(/C=C2\SC(=S)N(c3cccnc3)C2=O)ccc1O	DSG3 Ab inh 68
Fc1cccc(Nc2nc(N3CCOCC3)nc(N3CCOCC3)n2)c1	none
Cc1ccc(-n2cc3c(-c4cccc(Br)c4)nnc(C)c3n2)cc1	Myeloid diff MLP active
CCOC(=O)CSc1nc(N)c(C#N)c(-c2ccc(OC)cc2)c1C#N	none
Cc1ccc(NC(=O)C(Cc2ccccc2)NC(=O)OCc2ccccc2)cc1C (centres undefined)	none
CCOC(=O)c1c(S(=O)(=O)N2CCCCC2C)c(C)n(C)c1C (centres undefined)	none
CC(OC(=O)c1cc(-c2cccnc2)nc2ccccc12)C(=O)Nc1ccc2ccccc2c1 (centres undefined)	H9c2 protect 67
NS(=O)(=O)c1cc(Cl)c(NC(=O)COC(=O)c2ccccn2)c(Cl)c1	none
N#CCC(=O)N/N=C/c1c(-c2ccccc2)n(-c2ccccc2)c2ccccc12	Exocytosis inh 93.7
CC(C)(C)OC(=O)N1CCC(Cc2cc(-c3cccnc3)no2)(C(=O)O)CC1	Myeloid diff MLP active
CC(C)OCCCn1c(=N)c(C(N)=S)cc2c(=O)n3ccccc3nc21	Myeloid diff MLP active, DSG3 Ab inh inconclusive
CCOc1ccc(NC(=O)c2ccc(NC(=O)CSc3nc4ccccc4c(=O)[nH]3)cc2)cc1	DSG3 Ab inh 81
Cc1ccc(S(=O)(=O)CC(=O)N2CCN(c3cccc(C(F)(F)F)c3)CC2)cc1	none
CC(C)(C)OC(=O)NCCCCCNC(=O)c1[nH]cnc1C(=O)NC1CCN(C(=O)OC(C)(C)C)CC1	none
CCNS(=O)(=O)c1ccc(CCC(=O)N2CCc3ccccc3C2)cc1	none
O=C(Nc1ccc(NC(=O)c2ccc(Cl)c(S(=O)(=O)N3CCOCC3)c2)cc1)c1ccccc1	Myeloid diff MLP inconclusive
Cc1cc(F)ccc1C(O)c1ncc(-c2ccccc2C(F)(F)F)[nH]1 (centres undefined)	none (no result: DSG3 Ab inh)
CS(=O)(=O)N(CC(=O)N1CCOCC1)c1cccc(F)c1	DSG3 Ab inh 77
COc1cc2c(cc1OC)-c1nc3ccccc3c(=O)n1C(C)(C)C2	Myeloid diff MLP active
COCCCn1c(SCc2cccc(C(F)(F)F)c2)nc2cc(OC)c(OC)cc2c1=N	none
COc1cccc(NC(=S)/C(=C(\[O-])c2ccc(C)c([N+](=O)[O-])c2)[n+]2ccccc2)c1	Myeloid diff MLP active
CCC(C)NC(=O)c1cc2c(=O)n3cccc(C)c3nc2s1 (centres undefined)	none
Oc1c(Br)cc(Br)cc1C=Nc1ccc2[nH]ncc2c1	none
CCc1ccc(C(=O)CSc2nc3ccccc3c(=O)[nH]2)cc1	none
COc1ccc(-n2nnnc2C(c2ccccc2OC(F)(F)F)N2CCN(C/C=C/c3ccccc3)CC2)cc1 (centres undefined)	Myeloid diff MLP active (no result: DSG3 Ab inh)
CCC(C)N(C(=O)COC(=O)Cc1n[nH]c(=O)c2ccccc12)C1CCS(=O)(=O)C1 (centres undefined)	H9c2 protect 59.5
COc1cc(OC)c(CN2CCc3c([nH]c4ccccc34)C2)cc1Br	HNF4A DNA FP 51.5, Myeloid diff MLP active
CC(C)OC(=O)c1cc(C(=O)c2cc(Cl)ccc2O)coc1=N	Myeloid diff MLP active
CC(C)OC(=O)c1cc(C(=O)c2cc(F)ccc2O)coc1=N	Myeloid diff MLP active
Cc1ccc(/C=N/Nc2cc(C)nc(NCc3ccccc3)n2)cc1	Exocytosis inh 87.7 (no result: DSG3 Ab inh)
CCOc1cc(/C=N/NC(N)=O)cc(Br)c1OCC(=O)Nc1cccc2ccccc12	H9c2 protect 56.9
Cc1ccc(C(=O)NNC(=S)NC(=O)c2ccc(Cl)cc2Cl)cc1	H9c2 protect 54.5 (no result: Myeloid diff MLP)
COc1cccc(/C=N/NC(=O)CSc2ccccc2C)c1O	H9c2 protect 53
C=CCN1CC(C(=O)N2CCC(Cc3ccc(Cl)cc3)(C(=O)OCC)CC2)CC1=O (centres undefined)	HNF4A DNA FP 36
Cc1nn(C)c(NC(=O)c2ccc(Cl)cc2Cl)c1Br	Myeloid diff MLP active
COc1ccccc1-c1cc2nc(-c3ccccc3)cc(N3CCN(C(=O)c4ccoc4)CC3)n2n1	H9c2 protect 50
C[C@H](CO)N1C[C@H](C)[C@@H](CN(C)Cc2ccccc2)Oc2c(NC(=O)Cc3ccccc3)cccc2C1=O	none
CC1CCc2sc(C(=O)NN=C3CCC(c4ccccc4)CC3)cc2C1 (centres undefined)	Myeloid diff MLP active
CCC(c1nnc(SC(C)C(=O)NC2CC2)n1-c1ccc(OC)cc1)N(C)C (centres undefined)	none
